From ChEMBL document CHEMBL3875165, “Novel broad-spectrum and long-acting parenteral cephalosporins having an acyl cyanamide moiety at the C-3 terminal: Synthesis and structure-activity relationships” (Eur J Med Chem, 2016)
Values after ≈ are worked out from the molar mass of the structure shown.

Columns and labels:
[1] = AUC (0 to infinity) in monkey at 20 mg/kg, iv administered as bolus dose by HPLC method; format: ADME, organism-based, Macaca mulatta; parameters: dose 20 mg/kg, time infinity, route intravenous; conditions: rhesus monkey, in vivo
Method in brief: (§1)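 Three monkeys per group received a single iv bolus of 20 mg/kg (1 mL/kg). Plasma levels were measured by HPLC. AUC0-∞, CLtot and T1/2 came from a 2-compartment fit.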

[2] = Half life in monkey at 20 mg/kg, iv administered as bolus dose by HPLC method; format: ADME, organism-based, Macaca mulatta; conditions: rhesus monkey, in vivo; method in brief: as §1
[3] = Total clearance in monkey at 20 mg/kg, iv administered as bolus dose by HPLC method; format: ADME, organism-based, Macaca mulatta; conditions: rhesus monkey, in vivo; method in brief: as §1
[4] = Protein binding in ICR mouse plasma after 30 mins by ultra-filtration method; format: ADME, cell-free; conditions: read-out: PPB (converted)
Method in brief: (§2)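 Mouse or monkey plasma was adjusted to pH 7 with CO2 and spiked with compound to a final 10 µg/ml. It was incubated 30 min at 37 °C, then ultrafiltered by centrifugation at 3200 rpm for 30 min at 25 °C. Free drug in the filtrate was measured by bioassay to give the bound fraction.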

[5] = Protein binding in cynomolgus monkey plasma after 30 mins by ultra-filtration method; format: ADME, cell-free, Macaca fascicularis; conditions: read-out: PPB (converted); method in brief: as §2
[6] = system: Staphylococcus aureus; assay: Antibacterial activity against Staphylococcus aureus SMITH after 20 hrs by agar dilution method; format: functional
Method in brief: (§3)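 Agar dilution MIC on Sensitivity Disk Agar-N with 2-fold serial drug dilutions. Overnight Mueller Hinton broth cultures were diluted to about 10^6 CFU/mL, and 1 µL spots were applied. Plates were incubated 20 h at 37 °C before scoring.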

[7] = system: Streptococcus pneumoniae; assay: Antibacterial activity against penicillin-resistant Streptococcus pneumoniae SR16675 after 20 hrs by agar dilution method; format: functional; conditions: SR16675, 20 h
Method in brief: (§4)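 Agar dilution on Sensitivity Disk Agar-N. Overnight Mueller Hinton broth cultures were diluted to about 10^6 CFU/mL, and 1 µL spots were placed on agar plates holding 2-fold serial dilutions of antibiotic. Plates were incubated 20 h at 37 °C and then MICs were scored.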

[8] = system: Streptococcus pneumoniae; assay: Antibacterial activity against penicillin-resistant Streptococcus pneumoniae SR16750 after 20 hrs by agar dilution method; format: functional; conditions: SR16750, 20 h; method in brief: as §4
[9] = system: Haemophilus influenzae; assay: Antibacterial activity against beta-lactamase non-producing penicillin-resistant Haemophilus influenzae SR11435 after 20 hrs by agar dilution method; format: functional; conditions: SR11435, 20 h; method in brief: as §4
[10] = system: Haemophilus influenzae; assay: Antibacterial activity against beta-lactamase non-producing penicillin-resistant Haemophilus influenzae SR24106 after 20 hrs by agar dilution method; format: functional; conditions: SR24106, 20 h; method in brief: as §4
[11] = system: Moraxella catarrhalis; assay: Antibacterial activity against Moraxella catarrhalis SR24290 after 20 hrs by agar dilution method; format: functional; conditions: SR24290, 20 h; method in brief: as §3
[12] = system: Escherichia coli; assay: Antibacterial activity against Escherichia coli NIHJ JC-2 after 20 hrs by agar dilution method; format: functional; conditions: NIHJ JC-2, 20 h; method in brief: as §3
[13] = Half life in mouse at 20 mg/kg, iv administered as bolus dose by band-culture bioassay; conditions: in vivo
[14] = Total clearance in mouse at 20 mg/kg, iv administered as bolus dose by band-culture bioassay; conditions: in vivo
[15] = AUC (0 to infinity) in mouse at 20 mg/kg, iv administered as bolus dose by band-culture bioassay; conditions: in vivo
[16] = system: Staphylococcus aureus; assay: Antibacterial activity against Staphylococcus aureus SMITH; format: functional; method in brief: as §3
[17] = system: Staphylococcus aureus; assay: Antibacterial activity against methicillin-resistant Staphylococcus aureus SR2030; format: functional; method in brief: as §4
[18] = system: Staphylococcus aureus; assay: Antibacterial activity against methicillin-resistant Staphylococcus aureus SR3626; format: functional; method in brief: as §4
[19] = system: Escherichia coli; assay: Antibacterial activity against Escherichia coli NIHJ JC-2; format: functional; method in brief: as §3
[20] = system: Pseudomonas aeruginosa; assay: Antibacterial activity against Pseudomonas aeruginosa PAO1; format: functional; method in brief: as §3
[21] = system: Pseudomonas aeruginosa; assay: Antibacterial activity against Pseudomonas aeruginosa SA24; format: functional; method in brief: as §3
[22] = system: Streptococcus pneumoniae; assay: Antibacterial activity against penicillin-susceptible Streptococcus pneumoniae SR16605 infected in sc dosed mouse assessed as protection against bacterial infection by measuring increase in mouse survival administered 1 and 5 hrs post infection measured after 7 days; format: functional
Method in brief: (§5)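 Mouse septicemia model in six-week-old male Jcl:ICR mice (19 to 25 g). Mice were infected intraperitoneally with 0.5 mL of S. pneumoniae suspension in hog mucin. Compound was given subcutaneously 1 and 5 h after infection. Mortality was recorded over 7 days, and ED50 with 90% confidence limits was derived by the logit method.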

[23] = system: Streptococcus pneumoniae; assay: Antibacterial activity against penicillin-resistant Streptococcus pneumoniae SR16754 infected in sc dosed mouse assessed as protection against bacterial infection by measuring increase in mouse survival administered 1 and 5 hrs post infection measured after 7 days; format: functional; method in brief: as §5
[24] = system: Streptococcus pneumoniae; assay: Antibacterial activity against penicillin-susceptible Streptococcus pneumoniae SR16605 after 20 hrs by agar dilution method; format: functional; conditions: SR16605, 20 h; method in brief: as §4
[25] = system: Streptococcus pneumoniae; assay: Antibacterial activity against penicillin-resistant Streptococcus pneumoniae SR16754 after 20 hrs by agar dilution method; format: functional; conditions: SR16754, 20 h; method in brief: as §4
[26] = system: Streptococcus pneumoniae; assay: Potency index, ratio of Ceftriaxone MIC to compound MIC for penicillin-susceptible Streptococcus pneumoniae SR16605; format: functional

Compound | AUC [1] [ng·h/mL] | half-life [2] [min] | clearance [3] [mL/min/kg] | fraction unbound at 0.5 h [4] | fraction unbound at 0.5 h [5] | MIC [6] [µg/mL] | MIC [7] [µg/mL] | MIC [8] [µg/mL] | MIC [9] [µg/mL] | MIC [10] [µg/mL] | MIC [11] [µg/mL] | MIC [12] [µg/mL] | half-life [13] [min] | clearance [14] [mL/min/kg] | AUC(0-inf) [15] [ng·h/mL] | also measured
CCO/N=C(\C(=O)N[C@@H]1C(=O)N2C(C(=O)[O-])=C(/C=C/C[n+]3cccc(/C([O-])=N/C#N)c3)CS[C@H]12)c1csc(N)n1.[Na+] | 9500 | 79.8 | 1.79 | 0.94 | 0.67 | 0.5 | 0.25 | 0.5 | 0.063 | 0.125 | 2 | 0.125 | 33 | 23.7 | 14100 | 
CCO/N=C(\C(=O)N[C@@H]1C(=O)N2C(C(=O)[O-])=C(C[n+]3ccc(-c4c[nH]c(C(=O)O)c4)cc3)CS[C@H]12)c1nsc(N)n1 |  |  |  |  |  |  |  |  |  |  |  |  |  |  |  | MIC [16]: 3.1 µg/mL (≈ 5.18 µM); MIC [17]: 12.5 µg/mL (≈ 20.9 µM); MIC [18]: 25 µg/mL (≈ 41.8 µM); MIC [19]: 0.05 µg/mL (≈ 0.0835 µM); MIC [20]: 0.8 µg/mL (≈ 1.34 µM); MIC [21]: 0.8 µg/mL (≈ 1.34 µM)
CCO/N=C(\C(=O)N[C@@H]1C(=O)N2C(C(=O)[O-])=C(C[n+]3ccc(-c4c[nH]c(C(=O)NC#N)c4)cc3)CS[C@H]12)c1nsc(N)n1 | 22000 | 120 |  |  |  |  |  |  |  |  |  |  | 24 |  | 27300 | MIC [16]: 1.6 µg/mL (≈ 2.57 µM); MIC [17]: 12.5 µg/mL (≈ 20.1 µM); MIC [18]: 12.5 µg/mL (≈ 20.1 µM); MIC [19]: 0.1 µg/mL (≈ 0.161 µM); MIC [20]: 0.8 µg/mL (≈ 1.28 µM); MIC [21]: 0.4 µg/mL (≈ 0.642 µM)
CCO/N=C(\C(=O)N[C@@H]1C(=O)N2C(C(=O)[O-])=C(/C=C/C[n+]3cccc4cc(/C([O-])=N/C#N)[nH]c43)CS[C@H]12)c1csc(N)n1.[Na+] | 29200 | 261 | 0.57 | 0.67 | 0.06 | 0.5 | 0.25 | 0.5 | 0.063 | 0.25 | 0.5 | 0.125 | 38.4 | 15 | 22200 | 
CCO/N=C(\C(=O)N[C@@H]1C(=O)N2C(C(=O)[O-])=C(/C=C/C[n+]3ccc(/C([O-])=N/C#N)cc3)CS[C@H]12)c1csc(N)n1.[Na+] | 9700 | 73.2 | 1.84 | 0.92 | 0.59 | 0.5 | 0.25 | 0.5 | 0.063 | 0.125 | 1 | 0.25 | 43.2 | 22.9 | 14600 | 
CCO/N=C(\C(=O)N[C@@H]1C(=O)N2C(C(=O)[O-])=C(/C=C/C[n+]3ccc(-c4nc(/C([O-])=N/C#N)cs4)cc3)CS[C@H]12)c1csc(N)n1.[Na+] | 37500 | 233 | 0.49 | 0.81 | 0.27 | 0.5 | 0.25 | 0.25 | 0.031 | 0.063 | 1 | 0.063 | 40.2 | 16 | 20900 | ED50 [22]: 0.017 mg/kg; ED50 [23]: 0.71 mg/kg; MIC [24]: 0.008 µg/mL; MIC [25]: 0.25 µg/mL; Ratio [26]: 2 - 3
CCO/N=C(\C(=O)N[C@@H]1C(=O)N2C(C(=O)[O-])=C(/C=C/C[n+]3ccc4[nH]c(/C([O-])=N/C#N)cc4c3)CS[C@H]12)c1csc(N)n1.[Na+] | 20900 | 201 | 0.8 | 0.73 | 0.33 | 0.5 | 0.25 | 0.5 | 0.063 | 0.125 | 4 | 0.25 | 37.8 | 10.9 | 30400 | 
